Measured values as given in ChEMBL document CHEMBL2417534, “Discovery and SAR of a novel series of GIRK1/2 and GIRK1/4 activators” (Bioorg Med Chem Lett, 2013).

Experiments:
[1] = target: T1, Kir3.1/Kir3.4 (Homo sapiens) (UniProt P48549+P48544); assay: Activation of GIRK1/4 (unknown origin) transfected in HEK293 cells at 20 uM after 4 mins by thallium flux-based fluorescence assay relative to ML297; assay type: cell-based
How it was run: (§1)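 Single-concentration thallium flux in HEK-293 cells stably expressing GIRK1/GIRK2 or GIRK1/GIRK4, loaded with 0.5 μM Thallos-AM for ~60 min at room temperature. 20 μM compound in 0.2% DMSO/HEPES-buffered HBSS (pH 7.4) added, followed 4 min later by a Tl2SO4 bicarbonate stimulus. Read-out is the slope of F/F0 after stimulus, vehicle-subtracted, expressed relative to reference activator.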

Kir3.1/Kir3.4 [2] = target: T2, Kir3.1/Kir3.4 (Homo sapiens, UniProt P48544+P48549); assay: Activation of GIRK1/4 (unknown origin) transfected in HEK293 cells after 4 mins by thallium flux-based fluorescence assay; assay type: cell-based
T2 sequence (P48549 whole entry): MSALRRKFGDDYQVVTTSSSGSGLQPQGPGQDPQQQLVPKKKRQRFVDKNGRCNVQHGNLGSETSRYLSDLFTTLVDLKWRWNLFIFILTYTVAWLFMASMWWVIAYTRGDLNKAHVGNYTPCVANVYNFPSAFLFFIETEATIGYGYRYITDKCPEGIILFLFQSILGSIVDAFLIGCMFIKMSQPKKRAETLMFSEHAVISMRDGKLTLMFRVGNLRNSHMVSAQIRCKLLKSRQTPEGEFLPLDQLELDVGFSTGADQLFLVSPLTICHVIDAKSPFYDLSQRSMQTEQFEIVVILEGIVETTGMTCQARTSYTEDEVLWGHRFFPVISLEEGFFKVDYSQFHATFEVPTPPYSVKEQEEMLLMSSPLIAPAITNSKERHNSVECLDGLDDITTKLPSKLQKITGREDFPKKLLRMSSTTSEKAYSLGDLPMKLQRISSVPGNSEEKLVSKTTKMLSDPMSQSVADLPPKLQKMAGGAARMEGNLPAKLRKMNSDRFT
T2 sequence (P48544 whole entry): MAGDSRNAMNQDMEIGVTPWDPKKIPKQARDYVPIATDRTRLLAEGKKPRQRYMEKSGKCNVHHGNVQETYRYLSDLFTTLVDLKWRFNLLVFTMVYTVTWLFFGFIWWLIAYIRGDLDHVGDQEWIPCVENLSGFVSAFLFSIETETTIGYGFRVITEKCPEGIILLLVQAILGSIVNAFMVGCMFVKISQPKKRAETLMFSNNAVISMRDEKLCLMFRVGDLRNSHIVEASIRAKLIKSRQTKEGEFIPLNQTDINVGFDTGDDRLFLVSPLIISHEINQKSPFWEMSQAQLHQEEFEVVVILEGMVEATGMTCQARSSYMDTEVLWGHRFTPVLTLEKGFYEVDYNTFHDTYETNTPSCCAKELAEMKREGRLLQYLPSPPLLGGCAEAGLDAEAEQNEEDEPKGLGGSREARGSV
How it was run: (§2)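 Loaded with 0.5 μM Thallos-AM for ~60 min at room temperature in HEPES-buffered HBSS pH 7.4. Compounds (11-point, threefold dilutions) added 4 min before a thallium sulfate/bicarbonate stimulus. Fluorescence read at 1 Hz, F/F0 minus vehicle, slope after stimulus. Potency from triplicates. Efficacy normalised to reference activator set at 100%.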

[3] = target: T3, Kir3.1/Kir3.2 (Homo sapiens) (UniProt P48549+P48051); assay: Activation of GIRK1/2 (unknown origin) transfected in HEK293 cells at 20 uM after 4 mins by thallium flux-based fluorescence assay relative to ML297; assay type: cell-based; how it was run: as §1
Kir3.1/Kir3.2 [4] = target: T4, Kir3.1/Kir3.2 (Homo sapiens, UniProt P48051+P48549); assay: Activation of GIRK1/2 (unknown origin) transfected in HEK293 cells after 4 mins by thallium flux-based fluorescence assay; assay type: cell-based
T4 sequence (P48549 whole entry): T2 sequence (P48549 whole entry)
T4 sequence (P48051 whole entry): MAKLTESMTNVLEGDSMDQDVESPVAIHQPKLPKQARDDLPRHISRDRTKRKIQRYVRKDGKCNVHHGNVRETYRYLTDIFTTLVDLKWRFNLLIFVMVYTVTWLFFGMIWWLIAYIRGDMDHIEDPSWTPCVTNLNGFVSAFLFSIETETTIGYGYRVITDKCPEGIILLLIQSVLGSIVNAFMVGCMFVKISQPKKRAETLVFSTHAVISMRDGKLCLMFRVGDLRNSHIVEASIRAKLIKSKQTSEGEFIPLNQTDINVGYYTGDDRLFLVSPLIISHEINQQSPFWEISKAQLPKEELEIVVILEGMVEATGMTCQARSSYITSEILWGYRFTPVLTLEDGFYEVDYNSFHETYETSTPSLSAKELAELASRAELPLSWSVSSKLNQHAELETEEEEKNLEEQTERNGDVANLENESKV
How it was run: (§3)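 Loaded with 0.5 μM Thallos-AM for ~60 min at room temperature in HEPES-buffered HBSS pH 7.4. Fluorescence read at 1 Hz, F/F0 minus vehicle, slope after stimulus. Potency from triplicates. Efficacy normalised to reference activator set at 100%.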

[5] = target: T1, Kir3.1/Kir3.4 (Homo sapiens); assay: Activation of GIRK1/4 (unknown origin) by cell-based thallium flux assay relative to control; how it was run: as §2
Kir3.1/Kir3.4 [6] = target: T2, Kir3.1/Kir3.4; assay: Activation of GIRK1/4 (unknown origin) by cell-based thallium flux assay; how it was run: as §2
Kir3.1/Kir3.2 [7] = target: T4, Kir3.1/Kir3.2; assay: Activation of GIRK1/2 (unknown origin) by cell-based thallium flux assay; how it was run: as §3
[8] = target: T3, Kir3.1/Kir3.2 (Homo sapiens); assay: Activation of GIRK1/2 (unknown origin) by cell-based thallium flux assay relative to control; how it was run: as §2
Kir3.1/Kir3.4 [9] = target: T2, Kir3.1/Kir3.4; assay: Activation of recombinant human GIRK1/4 expressed in Xenopus oocytes by two-electrode voltage clamp method; assay type: cell-based, Oocyte
Kir3.1/Kir3.2 [10] = target: T4, Kir3.1/Kir3.2; assay: Activation of recombinant human GIRK1/2 expressed in Xenopus oocytes by two-electrode voltage clamp method; assay type: cell-based, Oocyte

Structure (SMILES) | Efficacy [1] [%] | EC50 (Kir3.1/Kir3.4 [2]) [µM] | Efficacy [3] [%] | EC50 (Kir3.1/Kir3.2 [4]) [µM] | further results
Cc1ccc(NC(=O)Nc2ccc(C)c(S(=O)(=O)N(C)C)c2)cc1Cl | 115 | 6.2 | 91 | 2.9 | –
CN(C)S(=O)(=O)c1cccc(NC(=O)Cc2ccccc2Cl)c1 | – | – | – | – | Efficacy [5]: 123%; EC50 (Kir3.1/Kir3.4 [6]): 1.6 µM; EC50 (Kir3.1/Kir3.2 [7]): 3.3 µM; Efficacy [8]: 55%
COc1ccc(NC(=O)Nc2ccc(C)c(S(=O)(=O)N(C)C)c2)cc1 | 104 | 5.6 | 101 | 1.7 | –
O=C(Cc1ccccc1Cl)Nc1ccc(Cl)c(C(F)(F)F)c1 | 17 | – | – | > 10 | –
Cc1ccc(NC(=O)Nc2ccccc2F)cc1S(=O)(=O)N(C)C | 72 | 7.8 | 111 | 3.9 | –
COc1ccc(OC)c(NC(=O)Nc2ccc(C)c(S(=O)(=O)N(C)C)c2)c1 | – | > 10 | – | > 10 | –
Cc1ccc(NC(=O)Cc2ccccc2Br)cc1S(=O)(=O)N(C)C | – | – | – | – | Efficacy [5]: 114%; EC50 (Kir3.1/Kir3.4 [6]): 1.6 µM; Efficacy [8]: 108%
Cc1ccc(NC(=O)Nc2ccc(Cl)cc2)cc1S(=O)(=O)N(C)C | 72 | 2.8 | 92 | 3.3 | –
O=C(Cc1ccccc1Cl)Nc1ccc(C(F)(F)F)cc1 | 20 | 2.1 | – | > 10 | –
Cc1ccc(NC(=O)Nc2cccc(F)c2)cc1S(=O)(=O)N(C)C | 55 | 1.8 | 89 | 1.1 | –
O=C(Cc1ccccc1Cl)Nc1cccc(Cl)c1 | 22 | – | – | > 10 | –
CN(C)S(=O)(=O)c1cccc(NC(=O)Cc2ccc(Cl)cc2)c1 | – | – | – | – | Efficacy [5]: 64%; EC50 (Kir3.1/Kir3.4 [6]): 2.2 µM; EC50 (Kir3.1/Kir3.2 [7]): 2.3 µM; Efficacy [8]: 71%
Cc1ccc(NC(=O)Nc2ccccc2)cc1S(=O)(=O)N(C)C | 100 | – | 94 | – | –
Cc1ccc(NC(=O)Nc2ccccc2Cl)cc1S(=O)(=O)N(C)C | 106 | 6.8 | 94 | 2.7 | –
O=C(Cc1ccccc1Cl)Nc1cc(Cl)cc(C(F)(F)F)c1 | – | > 10 | – | > 10 | –
C[C@@H]1O[C@@H](O[C@H]2[C@H](Oc3cc(O)c4c(c3)O[C@H](c3ccc(O)cc3)CC4=O)O[C@H](CO)[C@@H](O)[C@@H]2O)[C@H](O)[C@H](O)[C@H]1O [NARINGIN] | – | – | – | – | EC50 (Kir3.1/Kir3.4 [9]): > 100 µM; EC50 (Kir3.1/Kir3.2 [10]): > 100 µM
Cc1cccc(NC(=O)Cc2ccccc2Cl)c1 | – | > 10 | – | > 10 | –
CC(C)(C)c1cccc(NC(=O)Cc2ccccc2Cl)c1 | 76 | – | 44 | – | –
O=C(Cc1ccccc1Cl)Nc1ccc(Cl)cc1 | – | > 10 | – | > 10 | –
O=C(Cc1ccccc1Cl)Nc1cccc(OC(F)F)c1 | 119 | – | – | > 10 | –
Cc1ccc(NC(=O)Cc2ccccc2Cl)cc1S(=O)(=O)N(C)C | – | – | – | – | Efficacy [5]: 104%; EC50 (Kir3.1/Kir3.4 [6]): 1.1 µM; EC50 (Kir3.1/Kir3.2 [7]): 1.1 µM; Efficacy [8]: 110%
Cc1ccc(NC(=O)Cc2ccc(F)cc2)cc1S(=O)(=O)N(C)C | – | – | – | – | Efficacy [5]: 108%; EC50 (Kir3.1/Kir3.4 [6]): 5.2 µM; EC50 (Kir3.1/Kir3.2 [7]): 3.6 µM; Efficacy [8]: 107%
Cc1ccc(NC(=O)Nc2cccc(C#N)c2)cc1S(=O)(=O)N(C)C | 29 | – | 83 | – | –
CS(=O)(=O)c1cc(NC(=O)Cc2ccccc2Cl)ccc1F | – | > 10 | – | > 10 | –
Cc1ccc(NC(=O)Nc2ccc(C(F)(F)F)cc2)cc1S(=O)(=O)N(C)C | – | > 10 | 26 | 1.5 | –
